Published values gathered from unrelated publications.
Protocols differ between the studies behind these lines.
Target: Phosphorylase b kinase gamma catalytic chain, liver/testis isoform (PHKG2, Homo sapiens, UniProt P15735)
One construct used (P15735 1-406): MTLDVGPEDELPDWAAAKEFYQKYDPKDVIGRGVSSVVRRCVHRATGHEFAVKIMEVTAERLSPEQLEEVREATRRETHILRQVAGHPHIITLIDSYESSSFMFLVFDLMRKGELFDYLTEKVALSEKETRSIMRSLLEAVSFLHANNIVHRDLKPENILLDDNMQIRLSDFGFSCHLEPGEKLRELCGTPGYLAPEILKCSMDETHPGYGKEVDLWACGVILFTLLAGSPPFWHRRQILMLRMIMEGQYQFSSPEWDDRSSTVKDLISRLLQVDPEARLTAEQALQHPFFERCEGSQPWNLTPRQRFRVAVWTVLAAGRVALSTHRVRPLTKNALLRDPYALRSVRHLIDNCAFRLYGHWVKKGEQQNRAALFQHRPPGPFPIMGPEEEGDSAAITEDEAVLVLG

`C[C@@H]1CN(c2cc(-c3n[nH]c4ccc(OC5(C)CC5)cc34)ncn2)C[C@H](C)O1` has a remaining binding of 91% (cell-free assay; competition with immobilised ligand; 0.1 µM).
The remaining binding of `c1cncc(-c2cccc(Nc3nccc(NC4CCCCC4)n3)c2)c1` is reported as 71% (binding; competition with immobilised ligand; 10 µM).
`CS(=O)(=O)N1CCCC(NC(=O)[C@H](CCC2CCCCC2)NC(=O)c2ccc(CNC(=O)c3cnc4ccccn34)cc2)C1` (stereo partly drawn) gave a remaining binding of 100% (cell-free assay; competition with immobilised ligand; 0.1 µM).
`N[C@@H]1CCN(c2nccc(-c3cnn4ncccc34)n2)C1` has a remaining binding of 84% (binding; 1 µM).
For `COc1cnc(Nc2cccc(S(N)(=O)=O)c2)nc1N1CCN(c2ccccc2)C(=O)C1`, the remaining binding was 100% (binding; competition with immobilised ligand; 1 µM).
For `CN(C)c1nccc(-c2cnc3ncccn23)n1`, the remaining binding was 89% (binding; 1 µM).
`CNC(=O)[C@@H]1CC[C@@H](n2c(-c3ccc4cnccc4c3)nc3ccc(C(=O)NCc4cccc(C(N)=O)c4)cc32)C1` gave a remaining binding of 99% (binding; competition with immobilised ligand; 1 µM).
`COc1ncc2cc3ccccc3nc2c1C#N` has a remaining binding of 100% (cell-free assay; competition with immobilised ligand; 5 µM).
`Cc1cc(-n2nc(Cc3cc(F)cc(C(F)(F)F)c3)nc2C)ccc1C(N)=O` gave a remaining binding of 100% (cell-free assay; competition with immobilised ligand; 1 µM).
`CN(CCCC(F)(F)F)c1nccc(-c2cnn3ncccc23)n1` gave a remaining binding of 100% (binding; 1 µM).
`CCS(=O)(=O)c1cc2cc(C[C@@](O)(CC(C)(C)c3ccc(F)cc3C(N)=O)C(F)(F)F)[nH]c2cn1` has a remaining binding of 100% (cell-free assay; competition with immobilised ligand; 1 µM).
For `Cc1cnn2ncc(-c3ccnc(N(C)C)n3)c2c1`, the remaining binding was 95% (binding; 1 µM).
For `C[C@H](c1cccc(C#N)c1)n1cc(Cl)cc(C(N)=O)c1=N`, the remaining binding was 100% (cell-free assay; competition with immobilised ligand; 1 µM).
With `O=C(c1ccc(Nc2ncc(Cl)c(-c3cc4ccccc4s3)n2)cc1)N1CCC(N2CCCC2)CC1` the remaining binding was 74% (binding; competition with immobilised ligand; 1 µM).
The remaining binding of `O=C(NCCCC1CCCCC1)c1ccc(CNC(=O)c2cnn(-c3ccccc3)c2C(F)(F)F)cc1` is reported as 100% (cell-free assay; competition with immobilised ligand; 0.1 µM).
The remaining binding of `C[C@@H](c1ccc(-n2cnc3c(N)ncnc32)cc1)N1CCc2nn(C)c(Cc3ccccc3)c2C1=O` is reported as 100% (binding; competition with immobilised ligand; 0.1 µM).
The remaining binding of `CN(C)c1ncc(F)c(-c2cnn3ncccc23)n1` is reported as 69% (binding; 1 µM).
With `O=C(NCCCN1CCOCC1)c1ccc(Nc2ncc(Cl)c(-c3ccc(Cl)s3)n2)cc1` the remaining binding was 60% (binding; competition with immobilised ligand; 1 µM).
For `O=C(NCC1CCOCC1)c1n[nH]cc1NC(=O)c1c(F)cccc1F`, the remaining binding was 96% (binding; competition with immobilised ligand; 1 µM).
The remaining binding of `C[C@H]1CCN(c2nccc(-c3cnn4ncccc34)n2)C1` is reported as 79% (binding; 1 µM).
`O=C(NCCCN1CCOCC1)c1ccc(Nc2nccc(-c3cc4ccccc4s3)n2)cc1` has a remaining binding of 33% (binding; competition with immobilised ligand; 1 µM).
